Assay results: article PMC3321063 (Bioorganic & medicinal chemistry letters, 2012)
Entries after “also recorded” stand apart in the source; their conditions may differ.

Key:
[1] = biological target: T1, signal peptide peptidase (SPP) (Homo sapiens, UniProt Q8TCT9); format: binding; settings: HeLa membranes, probe 20 nM
T1 sequence (Q8TCT9 1-377): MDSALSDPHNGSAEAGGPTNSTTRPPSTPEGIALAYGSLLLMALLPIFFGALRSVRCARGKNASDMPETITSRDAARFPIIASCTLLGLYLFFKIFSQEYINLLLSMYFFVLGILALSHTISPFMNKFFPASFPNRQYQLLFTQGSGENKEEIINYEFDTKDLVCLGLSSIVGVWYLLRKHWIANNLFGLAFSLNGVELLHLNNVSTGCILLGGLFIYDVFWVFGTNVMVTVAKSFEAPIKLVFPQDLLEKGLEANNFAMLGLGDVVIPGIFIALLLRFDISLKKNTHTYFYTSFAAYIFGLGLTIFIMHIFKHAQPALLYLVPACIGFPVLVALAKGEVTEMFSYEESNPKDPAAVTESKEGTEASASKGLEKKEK
In short: (§1)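 HeLa membranes (800 μg/1.2 mL PBS) incubated 1 h at 37 °C with clickable photoprobe (20 nM) with or without competing GSI (1 μM), then irradiated at ~350 nm for 30 min at 4 °C and pelleted. Click reaction in PBS: TCEP 1.0 mM, CuSO4 1.0 mM, TBTA 0.1 mM, biotin-azide 0.1 mM, 1 h RT with agitation. Pelleted membranes solubilized in RIPA, streptavidin-enriched, SDS-PAGE, Western blot.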

[2] = biological target: PS1-NTF (Homo sapiens, UniProt P49768); format: binding; settings: HeLa membranes; for PS1-NTF photolabeling: irradiation ~350 nm
In short: as §1

[3] = biological target: PS1-CTF (Homo sapiens, UniProt P49768); format: binding; settings: HeLa membranes, probe 20 nM
In short: as §1

[4] = tested on: intracellular γ-secretase; settings: previous studies; cited from earlier work

Structure (SMILES)	SPP photolabeling [1]	PS1-NTF photolabeling ([2]; probe 20 nM)	further results
C#CCCCCNC(=O)[C@H](Cc1ccc(C(=O)c2ccccc2)cc1)NC(=O)[C@H](CC(C)C)NC(=O)[C@H](Cc1ccccc1)C[C@@H](O)[C@H](Cc1ccccc1)NC(=O)OC(C)(C)C [compound 5]	significant labeling of SPP	minimal PS1-NTF labeling	PS1-CTF photolabeling [3]: expected preference for PS1-CTF
CC(C)C[C@H](NC(=O)[C@H](Cc1ccccc1)C[C@@H](O)[C@H](Cc1ccccc1)NC(=O)OC(C)(C)C)C(=O)N[C@@H](Cc1ccccc1)C(N)=O [compound 1, reference compound]			blocking of PS1-NTF labeling by competitor ([2]; competitor 1 μM, probe 2 or 4): PS1-NTF labeling was blocked
C#CCCCCNC(=O)[C@H](Cc1ccccc1)NC(=O)[C@H](CC(C)C)NC(=O)[C@H](Cc1ccccc1)C[C@@H](O)[C@H](Cc1ccccc1)NC(=O)c1ccc(C(=O)c2ccccc2)cc1 [compound 4]	minimal labeling of SPP	efficient PS1-NTF photolabeling; also recorded: strongly labeled PS1-NTF vs. CTF	labeling efficiency of PS1-NTF relative to 2 (fold less) ([2]; probe 20 nM, after click reaction with biotin-azide): 2–3 fold
CC(C)C[C@H](NC(=O)[C@H](Cc1ccccc1)C[C@@H](O)[C@H](Cc1ccccc1)NC(=O)c1ccc(C(=O)c2ccccc2)cc1)C(=O)N[C@@H](Cc1ccccc1)C(=O)NCCCCCNC(=O)CCCC[C@@H]1SC[C@@H]2NC(=O)N[C@@H]21 [compound 2]			cell penetration (plasma membrane, access to intracellular γ-secretase) [4]: cannot
